From ChEMBL document CHEMBL1649293, “Susceptibilities of human cytomegalovirus clinical isolates and other herpesviruses to new acetylated, tetrahalogenated benzimidazole D-ribonucleosides” (Antimicrob Agents Chemother, 2009)
Calls of active or inactive are those of the source. No cut-off for these calls is given here.

Legend:
Human betaherpesvirus 5 [1] = experiment: Antiviral activity against ganciclovir-sensitive HCMV infected in HFF assessed as reduction in viral plaque formation after 8 days by microscopy; type: functional, organism-based; conditions: Human betaherpesvirus 5, 192 h
In short: (§1)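 HFF (1 × 10^5/well) infected with GCV-sensitive or GCV-resistant clinical isolates at MOI 0.01. After 1 h, inoculum replaced by methyl cellulose overlay with DMEM, 3% FCS and compound dilutions in duplicate. Incubation 8 days at 37°C, then crystal violet staining and plaque counting by microscope. EC50 derived relative to untreated cells.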

Human betaherpesvirus 5 [2] = experiment: Antiviral activity against ganciclovir-resistant HCMV infected in HFF assessed as reduction in viral plaque formation after 8 days by microscopy; type: functional, organism-based; conditions: Human betaherpesvirus 5, 192 h; in short: as §1
Human betaherpesvirus 5 [3] = experiment: Antiviral activity against ganciclovir-sensitive HCMV infected in HFF assessed as cleavage of viral DNA concatemer at 30 uM measured after 72 hrs postinfection by […]; type: functional, organism-based
In short: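 HFF (1 × 10^6) infected with a GCV-sensitive clinical isolate at MOI 1 in the presence of 30 μM compound. DNA was harvested at 72 h p.i. and separated by PFGE in 1% low-melting agarose (15–110 s, 150 V, 27 h). Cleavage into unit-length genomes was judged after ethidium bromide staining.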

Human betaherpesvirus 5 [4] = experiment: Antiviral activity against ganciclovir-resistant HCMV infected in HFF assessed as cleavage of viral DNA concatemer at 30 uM measured after 72 hrs postinfection by […]; type: functional, organism-based
Human betaherpesvirus 5 [5] = experiment: Antiviral activity against ganciclovir-sensitive HCMV infected in HFF assessed as formation of viral capsid type A at 10 uM measured after 72 hrs postinfection by electron microscopy; type: functional
In short: (§2)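 HFF (1 × 10^6) infected with GCV-sensitive or GCV-resistant clinical isolates at MOI 1, with or without 10 μM compound. Cells fixed 72 h p.i., embedded, thin-sectioned, and examined by transmission EM at 120 kV. Nuclear A, B and C capsids counted.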

Human betaherpesvirus 5 [6] = experiment: Antiviral activity against ganciclovir-sensitive HCMV infected in HFF assessed as formation of viral capsid type B at 10 uM measured after 72 hrs postinfection by electron microscopy; type: functional; in short: as §2
Human betaherpesvirus 5 [7] = experiment: Antiviral activity against ganciclovir-sensitive HCMV infected in HFF assessed as formation of viral capsid type C at 10 uM measured after 72 hrs postinfection by electron microscopy; type: functional; in short: as §2
Human betaherpesvirus 5 [8] = experiment: Antiviral activity against ganciclovir-resistant HCMV infected in HFF assessed as formation of viral capsid type A at 10 uM measured after 72 hrs postinfection by electron microscopy; type: functional; in short: as §2
Human betaherpesvirus 5 [9] = experiment: Antiviral activity against ganciclovir-resistant HCMV infected in HFF assessed as formation of viral capsid type B at 10 uM measured after 72 hrs postinfection by electron microscopy; type: functional; in short: as §2
Human betaherpesvirus 5 [10] = experiment: Antiviral activity against ganciclovir-resistant HCMV infected in HFF assessed as formation of viral capsid type C at 10 uM measured after 72 hrs postinfection by electron microscopy; type: functional; in short: as §2
[11] = Cytotoxicity against HFF after 8 days by XTT assay; type: cell-based; conditions: human, HFF cells
In short: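 XTT proliferation assay: HFF seeded at 5 × 10^4/well were exposed to a range of drug concentrations for 8 days at 37°C. XTT labeling mixture was then added for 4 h, and absorbance was read at 492 nm (reference 650 nm). CC50 was derived.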

[12] = Cytotoxicity against rat Rat2 cells after 8 days by XTT assay; type: cell-based
In short: (§3)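 XTT cell-proliferation read-out after 8 days of exposure at 37°C to varied drug concentrations. Absorbance was read at 492 nm against 650 nm reference, 4 h after adding XTT labeling mixture. CC50 was determined.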

[13] = Cytotoxicity against mouse NIH/3T3 cells after 8 days by XTT assay; type: cell-based, NIH3T3; in short: as §3
Human betaherpesvirus 5 [14] = experiment: Antiviral activity against HCMV AD169 infected in HFF assessed as viral plaque formation at 5 uM after 8 days by microscopy relative to control; type: functional
In short: (§4)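 Plaque reduction with compound at a single concentration of 5 μM. After infection, plaques were counted under a microscope, and inhibition was expressed relative to untreated infected cells.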

Human alphaherpesvirus 1 = experiment: Antiviral activity against Herpes simplex virus 1 KOS infected in HFF assessed as viral plaque formation at 5 uM after 8 days by microscopy relative to control; type: functional; in short: as §4
Human alphaherpesvirus 3 = experiment: Antiviral activity against VZV OKA infected in HFF assessed as viral plaque formation at 5 uM after 8 days by microscopy relative to control; type: functional; in short: as §4
[15] = Selectivity index, ratio of CC50 for HFF to EC50 for ganciclovir-sensitive HCMV infected in HFF
[16] = Selectivity index, ratio of CC50 for HFF to EC50 for ganciclovir-resistant HCMV infected in HFF
In short: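 CC50 in HFF (5 × 10^4/well) after 8 days at 37°C with drug dilutions, read by XTT (4 h, A492 with 650 nm reference). EC50 from 8-day plaque reduction in HFF infected with GCV-resistant clinical isolate at MOI 0.01 under methyl cellulose, duplicates, crystal violet staining.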

[17] = tested on: Murid betaherpesvirus 1 (mouse cytomegalovirus); experiment: Antiviral activity against MCMV Smith infected in NIH 3T3 assessed as viral plaque formation at 5 uM after 8 days by microscopy relative to control
Human betaherpesvirus 5 [18] = experiment: Antiviral activity against ganciclovir-sensitive HCMV infected in HFF assessed as cleavage of viral DNA concatemer at 10 uM measured after 72 hrs postinfection by […]; type: functional, organism-based
In short: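 HFF (1 × 10^6) infected with a GCV-sensitive clinical isolate at MOI 1 and treated with 10 μM compound. DNA was isolated 72 h p.i. and run by pulsed-field electrophoresis on 1% low-melting agarose (15–110 s pulses, 150 V, 27 h). Unit-length versus concatemeric DNA was viewed by ethidium bromide staining. Mock- and AD169-infected cells served as controls.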

Human betaherpesvirus 5 [19] = experiment: Antiviral activity against ganciclovir-resistant HCMV infected in HFF assessed as cleavage of viral DNA concatemer at 10 uM measured after 72 hrs postinfection by […]; type: functional, organism-based

Row | Structure (SMILES) | EC50 (Human betaherpesvirus 5 [1]) [µM] | EC50 (Human betaherpesvirus 5 [2]) [µM] | Activity (Human betaherpesvirus 5 [5]) [%] | Activity (Human betaherpesvirus 5 [6]) [%] | Activity (Human betaherpesvirus 5 [7]) [%] | Activity (Human betaherpesvirus 5 [8]) [%] | Activity (Human betaherpesvirus 5 [9]) [%] | Activity (Human betaherpesvirus 5 [10]) [%] | CC50 at 192 h [11] [µM] | CC50 at 192 h [12] [µM] | CC50 at 192 h [13] [µM] | Activity (Human betaherpesvirus 5 [14]) [%] | Activity (Human alphaherpesvirus 1) [%] | Activity (Human alphaherpesvirus 3) [%] | Ratio CC50/EC50 [15] | Ratio CC50/EC50 [16] | Activity [17] [%] | other results
1 | CC(=O)OC[C@H]1O[C@@H](n2c(Br)nc3c(Cl)c(Cl)c(Cl)cc32)[C@H](OC(C)=O)[C@@H]1OC(C)=O | 0.33 | 0.5 | 10.7 | 60.5 | 28.8 | 15.3 | 60.7 | 24 | 27.9 | 14.5 | 15.1 | 0.42 | 76.6 | 26.1 | 121 | 55.8 | 70.8 | Activity (Human betaherpesvirus 5 [3]): Active; Activity (Human betaherpesvirus 5 [4]): Active
2 | OC[C@H]1O[C@@H](n2c(Br)nc3cc(Cl)c(Cl)cc32)[C@H](O)[C@@H]1O | 0.35 | 0.47 | 13.6 | 67.2 | 21.4 | 13.8 | 55 | 31.2 | 314 | 136 | 88.1 | 0.34 | 46.6 | 31.6 | 896 | 667 | 41.6 | 
3 | CC(=O)OC[C@H]1O[C@@H](n2c(Cl)nc3c(Cl)c(Cl)c(Cl)cc32)[C@H](OC(C)=O)[C@@H]1OC(C)=O | 0.34 | 0.15 | 10.5 | 76.4 | 13.3 | 8.6 | 61.5 | 29.9 | 66.7 | 19.2 | 39.6 | 0.25 |  | 31.1 | 202 | 445 | 68.3 | Activity (Human betaherpesvirus 5 [18]): Active; Activity (Human betaherpesvirus 5 [19]): Active
